Results reported in ChEMBL document CHEMBL1629657, “In vitro antimicrobial activity of a new cephalosporin, ceftaroline, and determination of quality control ranges for MIC testing” (2009).
≈ marks a conversion by molar mass, not a printed value.

How the values were obtained:
Assay type in all cases: functional
Staphylococcus [1] = assay: Antimicrobial activity against methicillin-susceptible coagulase-negative Staphylococcus by broth microdilution method
Procedure, shortened: (§1)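 Clinical isolates were tested by CLSI broth microdilution in unsupplemented cation-adjusted Mueller-Hinton broth. The read-out was the MIC, reported as MIC90 (μg/ml) per species or phenotypic group. Ceftriaxone, levofloxacin and imipenem were run in parallel as comparators.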

Pseudomonas aeruginosa [2] = assay: Antimicrobial activity against multidrug resistant Pseudomonas aeruginosa by broth microdilution method
Procedure, shortened: (§2)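 Isolates of the stated resistance phenotype were tested by CLSI broth microdilution in unsupplemented cation-adjusted Mueller-Hinton broth. Ceftaroline was compared with ceftriaxone, levofloxacin and imipenem. Activity was expressed as MICs (MIC90 in μg/ml).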

Enterococcus faecium [3] = assay: Antimicrobial activity against Enterococcus faecium by broth microdilution method; procedure, shortened: as §1
Enterococcus faecium [4] = assay: Antimicrobial activity against vancomycin-susceptible Enterococcus faecium by broth microdilution method; procedure, shortened: as §1
[5] = fT>MIC Streptococcus pneumoniae infected mouse model for 1-log kill
[6] = fT>MIC Staphylococcus aureus infected mouse model for 1-log kill
Salmonella sp. = assay: Antimicrobial activity against Salmonella spp. by broth microdilution method; procedure, shortened: as §1
Enterococcus faecalis [7] = assay: Antimicrobial activity against Enterococcus faecalis by broth microdilution method; procedure, shortened: as §1
Listeria monocytogenes = assay: Antimicrobial activity against Listeria monocytogenes by broth microdilution method; procedure, shortened: as §1
Staphylococcus aureus [8] = assay: Antimicrobial activity against vancomycin-resistant Staphylococcus aureus by broth microdilution method; procedure, shortened: as §2
Streptococcus pneumoniae [9] = assay: Antimicrobial activity against penicillin-susceptible Streptococcus pneumoniae by broth microdilution method
Procedure, shortened: (§3)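 Streptococcal isolates were tested by CLSI broth microdilution in cation-adjusted Mueller-Hinton broth supplemented with 3% lysed horse blood. The read-out was the MIC, with MIC90 (μg/ml) reported per group. Ceftriaxone, levofloxacin and imipenem served as comparators.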

Proteus vulgaris = assay: Antimicrobial activity against Proteus vulgaris by broth microdilution method; procedure, shortened: as §1
Serratia marcescens = assay: Antimicrobial activity against Serratia marcescens by broth microdilution method; procedure, shortened: as §1
Streptococcus pyogenes [10] = assay: Antimicrobial activity against macrolide-resistant Streptococcus pyogenes by broth microdilution method
Procedure, shortened: (§4)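 CLSI broth microdilution in cation-adjusted Mueller-Hinton broth with 3% lysed horse blood, against streptococcal clinical isolates of the stated phenotype. Ceftaroline was compared with ceftriaxone, levofloxacin and imipenem. Activity was expressed as MICs (MIC90 in μg/ml).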

Corynebacterium jeikeium = assay: Antimicrobial activity against Corynebacterium jeikeium by broth microdilution method; procedure, shortened: as §1
Klebsiella aerogenes = assay: Antimicrobial activity against ESBL-negative Enterobacter aerogenes by broth microdilution method; procedure, shortened: as §1
[11] = fT>MIC Enterobacteriaceae infected mouse model for 1-log kill
Pseudomonas aeruginosa [12] = assay: Antimicrobial activity against Pseudomonas aeruginosa by broth microdilution method; procedure, shortened: as §1
Escherichia coli [13] = assay: Antimicrobial activity against ESBL-negative Escherichia coli by broth microdilution method; procedure, shortened: as §1
Providencia stuartii = assay: Antimicrobial activity against Proteus stuartii by broth microdilution method; procedure, shortened: as §1
Proteus mirabilis = assay: Antimicrobial activity against Proteus mirabilis by broth microdilution method; procedure, shortened: as §1
[14] = tested on: Stenotrophomonas maltophilia; assay: Antimicrobial activity against Stenotrophomonas maltophilia by broth microdilution method; procedure, shortened: as §1
Moraxella catarrhalis = assay: Antimicrobial activity against Moraxella catarrhalis by broth microdilution method; procedure, shortened: as §1
Streptococcus pneumoniae [15] = assay: Antimicrobial activity against penicillin-intermediate Streptococcus pneumoniae by broth microdilution method; procedure, shortened: as §4
Staphylococcus aureus [16] = assay: Antimicrobial activity against vancomycin-intermediate Staphylococcus aureus by broth microdilution method; procedure, shortened: as §1
Streptococcus viridans = assay: Antimicrobial activity against Streptococcus viridans group clinical isolate by broth microdilution method; procedure, shortened: as §3
Burkholderia cepacia = assay: Antimicrobial activity against Burkholderia cepacia by broth microdilution method; procedure, shortened: as §1
Haemophilus influenzae [17] = assay: Antimicrobial activity against beta-lactamase-positive Haemophilus influenzae by broth microdilution method
Procedure, shortened: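 H. influenzae isolates were tested by CLSI broth microdilution using Haemophilus test medium. The MIC was read and MIC90 (μg/ml) reported for the group. Ceftriaxone, levofloxacin and imipenem served as comparators.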

Streptococcus pneumoniae [18] = assay: Antimicrobial activity against penicillin-resistant Streptococcus pneumoniae by broth microdilution method; procedure, shortened: as §4
Morganella morganii = assay: Antimicrobial activity against Morganella morganii by broth microdilution method; procedure, shortened: as §1
Escherichia coli [19] = assay: Antimicrobial activity against ESBL-positive Escherichia coli by broth microdilution method; procedure, shortened: as §1
Staphylococcus aureus [20] = assay: Antimicrobial activity against methicillin-susceptible Staphylococcus aureus by broth microdilution method; procedure, shortened: as §1
Staphylococcus [21] = assay: Antimicrobial activity against methicillin-resistant coagulase-negative Staphylococcus by broth microdilution method; procedure, shortened: as §2
Shigella sp. = assay: Antimicrobial activity against Shigella spp. by broth microdilution method; procedure, shortened: as §1
Haemophilus influenzae [22] = assay: Antimicrobial activity against beta-lactamase-negative ampicillin resistant Haemophilus influenzae by broth microdilution method
Procedure, shortened: (§5)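 CLSI broth microdilution in Haemophilus test medium (cation-adjusted Mueller-Hinton base) against clinical H. influenzae isolates of the stated phenotype. Ceftaroline was compared with ceftriaxone, levofloxacin and imipenem. Activity was expressed as MICs (MIC90 in μg/ml).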

Haemophilus influenzae [23] = assay: Antimicrobial activity against beta-lactamase-negative Haemophilus influenzae by broth microdilution method; procedure, shortened: as §5
Streptococcus pneumoniae [24] = assay: Antimicrobial activity against levofloxacin-resistant Streptococcus pneumoniae by broth microdilution method; procedure, shortened: as §4
Staphylococcus aureus [25] = assay: Antimicrobial activity against methicillin-resistant Staphylococcus aureus by broth microdilution method; procedure, shortened: as §2
Streptococcus agalactiae = assay: Antimicrobial activity against Streptococcus agalactiae by broth microdilution method; procedure, shortened: as §3
Enterococcus faecalis [26] = assay: Antimicrobial activity against vancomycin-susceptible Enterococcus faecalis by broth microdilution method; procedure, shortened: as §1
Streptococcus pyogenes [27] = assay: Antimicrobial activity against macrolide-susceptible Streptococcus pyogenes by broth microdilution method; procedure, shortened: as §4
Klebsiella pneumoniae [28] = assay: Antimicrobial activity against ESBL-positive Klebsiella pneumoniae by broth microdilution method; procedure, shortened: as §1
Providencia rettgeri = assay: Antimicrobial activity against Proteus rettgeri by broth microdilution method; procedure, shortened: as §1
Enterobacter cloacae = assay: Antimicrobial activity against ESBL-negative Enterobacter cloacae by broth microdilution method; procedure, shortened: as §1
Klebsiella pneumoniae [29] = assay: Antimicrobial activity against ESBL-negative Klebsiella pneumoniae by broth microdilution method; procedure, shortened: as §1

CCO/N=C(\C(=O)N[C@@H]1C(=O)N2C(C(=O)[O-])=C(Sc3nc(-c4cc[n+](C)cc4)cs3)CS[C@H]12)c1nsc(NP(=O)(O)O)n1 [CEFTAROLINE FOSAMIL]
MIC50 (Staphylococcus [1]): 0.06 µg/mL (≈ 0.0876 µM)
MIC90 (Staphylococcus [1]): 0.25 µg/mL (≈ 0.365 µM)
MIC50 (Pseudomonas aeruginosa [2]): 16 µg/mL (≈ 23.4 µM)
MIC50 (Enterococcus faecium [3]): 32 µg/mL (≈ 46.7 µM)
MIC90 (Enterococcus faecium [3]): > 32 µg/mL
MIC50 (Enterococcus faecium [4]): 1 µg/mL (≈ 1.46 µM)
MIC90 (Enterococcus faecium [4]): 16 µg/mL (≈ 23.4 µM)
fT>MIC [5]: 43%
fT>MIC [6]: 33%
MIC50 (Salmonella sp.): 0.12 µg/mL (≈ 0.175 µM)
MIC90 (Salmonella sp.): > 32 µg/mL
MIC50 (Enterococcus faecalis [7]): 2 µg/mL (≈ 2.92 µM)
MIC90 (Enterococcus faecalis [7]): 4 µg/mL (≈ 5.84 µM)
MIC50 (Listeria monocytogenes): 4 µg/mL (≈ 5.84 µM)
MIC90 (Listeria monocytogenes): 4 µg/mL (≈ 5.84 µM)
MIC (Staphylococcus aureus [8]): 0.5 µg/mL (≈ 0.73 µM)
MIC (Streptococcus pneumoniae [9]): 0.015 µg/mL (≈ 0.0219 µM)
MIC50 (Streptococcus pneumoniae [9]): 0.015 µg/mL (≈ 0.0219 µM)
MIC90 (Streptococcus pneumoniae [9]): 0.015 µg/mL (≈ 0.0219 µM)
MIC50 (Proteus vulgaris): 16 µg/mL (≈ 23.4 µM)
MIC90 (Proteus vulgaris): > 32 µg/mL
MIC (Serratia marcescens): 0.5 µg/mL (≈ 0.73 µM)
MIC50 (Serratia marcescens): 0.5 µg/mL (≈ 0.73 µM)
MIC90 (Serratia marcescens): 8 µg/mL (≈ 11.7 µM)
MIC (Streptococcus pyogenes [10]): 0.015 µg/mL (≈ 0.0219 µM)
MIC50 (Streptococcus pyogenes [10]): 0.015 µg/mL (≈ 0.0219 µM)
MIC90 (Streptococcus pyogenes [10]): 0.015 µg/mL (≈ 0.0219 µM)
MIC50 (Corynebacterium jeikeium): > 32 µg/mL
MIC90 (Corynebacterium jeikeium): > 32 µg/mL
MIC50 (Klebsiella aerogenes): 0.12 µg/mL (≈ 0.175 µM)
MIC90 (Klebsiella aerogenes): > 32 µg/mL
fT>MIC [11]: 41%
MIC50 (Pseudomonas aeruginosa [12]): 16 µg/mL (≈ 23.4 µM)
MIC90 (Pseudomonas aeruginosa [12]): > 32 µg/mL
MIC50 (Escherichia coli [13]): 0.06 µg/mL (≈ 0.0876 µM)
MIC90 (Escherichia coli [13]): 1 µg/mL (≈ 1.46 µM)
MIC50 (Providencia stuartii): 1 µg/mL (≈ 1.46 µM)
MIC90 (Providencia stuartii): 4 µg/mL (≈ 5.84 µM)
MIC50 (Proteus mirabilis): 0.06 µg/mL (≈ 0.0876 µM)
MIC90 (Proteus mirabilis): 4 µg/mL (≈ 5.84 µM)
MIC50 [14]: > 32 µg/mL
MIC90 [14]: > 32 µg/mL
MIC50 (Moraxella catarrhalis): 0.12 µg/mL (≈ 0.175 µM)
MIC90 (Moraxella catarrhalis): 0.25 µg/mL (≈ 0.365 µM)
MIC50 (Streptococcus pneumoniae [15]): 0.03 µg/mL (≈ 0.0438 µM)
MIC90 (Streptococcus pneumoniae [15]): 0.06 µg/mL (≈ 0.0876 µM)
MIC50 (Staphylococcus aureus [16]): 1 µg/mL (≈ 1.46 µM)
MIC90 (Staphylococcus aureus [16]): 1 µg/mL (≈ 1.46 µM)
MIC (Streptococcus viridans): 0.015 µg/mL (≈ 0.0219 µM)
MIC50 (Streptococcus viridans): 0.015 µg/mL (≈ 0.0219 µM)
MIC90 (Streptococcus viridans): 0.12 µg/mL (≈ 0.175 µM)
MIC50 (Burkholderia cepacia): > 32 µg/mL
MIC90 (Burkholderia cepacia): > 32 µg/mL
MIC (Haemophilus influenzae [17]): 0.015 µg/mL (≈ 0.0219 µM)
MIC50 (Haemophilus influenzae [17]): 0.015 µg/mL (≈ 0.0219 µM)
MIC90 (Haemophilus influenzae [17]): 0.06 µg/mL (≈ 0.0876 µM)
MIC50 (Streptococcus pneumoniae [18]): 0.25 µg/mL (≈ 0.365 µM)
MIC90 (Streptococcus pneumoniae [18]): 0.5 µg/mL (≈ 0.73 µM)
MIC50 (Morganella morganii): > 32 µg/mL
MIC90 (Morganella morganii): > 32 µg/mL
MIC50 (Escherichia coli [19]): > 32 µg/mL
MIC90 (Escherichia coli [19]): > 32 µg/mL
MIC (Staphylococcus aureus [20]): 0.25 µg/mL (≈ 0.365 µM)
MIC50 (Staphylococcus aureus [20]): 0.25 µg/mL (≈ 0.365 µM)
MIC90 (Staphylococcus aureus [20]): 0.25 µg/mL (≈ 0.365 µM)
MIC50 (Staphylococcus [21]): 0.25 µg/mL (≈ 0.365 µM)
MIC90 (Staphylococcus [21]): 0.5 µg/mL (≈ 0.73 µM)
MIC50 (Shigella sp.): 0.03 µg/mL (≈ 0.0438 µM)
MIC90 (Shigella sp.): 0.12 µg/mL (≈ 0.175 µM)
MIC50 (Haemophilus influenzae [22]): 0.12 µg/mL (≈ 0.175 µM)
MIC90 (Haemophilus influenzae [22]): 0.25 µg/mL (≈ 0.365 µM)
MIC (Haemophilus influenzae [23]): 0.015 µg/mL (≈ 0.0219 µM)
MIC50 (Haemophilus influenzae [23]): 0.015 µg/mL (≈ 0.0219 µM)
MIC90 (Haemophilus influenzae [23]): 0.015 µg/mL (≈ 0.0219 µM)
MIC50 (Streptococcus pneumoniae [24]): 0.03 µg/mL (≈ 0.0438 µM)
MIC90 (Streptococcus pneumoniae [24]): 0.25 µg/mL (≈ 0.365 µM)
MIC (Staphylococcus aureus [25]): 0.5 µg/mL (≈ 0.73 µM)
MIC50 (Staphylococcus aureus [25]): 0.5 µg/mL (≈ 0.73 µM)
MIC90 (Staphylococcus aureus [25]): 1 µg/mL (≈ 1.46 µM)
MIC (Streptococcus agalactiae): 0.015 µg/mL (≈ 0.0219 µM)
MIC50 (Streptococcus agalactiae): 0.015 µg/mL (≈ 0.0219 µM)
MIC90 (Streptococcus agalactiae): 0.015 µg/mL (≈ 0.0219 µM)
MIC (Enterococcus faecalis [26]): 1 µg/mL (≈ 1.46 µM)
MIC50 (Enterococcus faecalis [26]): 1 µg/mL (≈ 1.46 µM)
MIC90 (Enterococcus faecalis [26]): 4 µg/mL (≈ 5.84 µM)
MIC (Streptococcus pyogenes [27]): 0.015 µg/mL (≈ 0.0219 µM)
MIC50 (Streptococcus pyogenes [27]): 0.015 µg/mL (≈ 0.0219 µM)
MIC90 (Streptococcus pyogenes [27]): 0.015 µg/mL (≈ 0.0219 µM)
MIC50 (Klebsiella pneumoniae [28]): 32 µg/mL (≈ 46.7 µM)
MIC90 (Klebsiella pneumoniae [28]): > 32 µg/mL
MIC50 (Providencia rettgeri): 1 µg/mL (≈ 1.46 µM)
MIC90 (Providencia rettgeri): 4 µg/mL (≈ 5.84 µM)
MIC50 (Enterobacter cloacae): 0.12 µg/mL (≈ 0.175 µM)
MIC90 (Enterobacter cloacae): 0.5 µg/mL (≈ 0.73 µM)
MIC50 (Klebsiella pneumoniae [29]): 0.06 µg/mL (≈ 0.0876 µM)
MIC90 (Klebsiella pneumoniae [29]): 0.25 µg/mL (≈ 0.365 µM)
